What all share (assay type): functional, tissue-based
In one experiment the target is T1, B1 bradykinin receptor (Rattus norvegicus, UniProt P97583).
T1 sequence (P97583 whole entry): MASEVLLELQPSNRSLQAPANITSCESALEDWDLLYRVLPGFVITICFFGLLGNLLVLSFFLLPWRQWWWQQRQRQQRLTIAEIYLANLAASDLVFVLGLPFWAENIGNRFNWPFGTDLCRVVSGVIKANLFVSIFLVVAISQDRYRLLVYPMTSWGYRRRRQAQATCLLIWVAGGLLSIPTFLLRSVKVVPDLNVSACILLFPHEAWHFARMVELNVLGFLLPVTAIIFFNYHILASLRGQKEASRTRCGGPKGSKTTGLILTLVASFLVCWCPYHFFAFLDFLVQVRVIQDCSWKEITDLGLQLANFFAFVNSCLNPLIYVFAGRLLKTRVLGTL
Put plainly: Antagonistic activity against Bradykinin receptor B1 of rat ileum longitudinal smooth muscle. Conditions: for Kb: read-out: pA2 (converted). In a few lines:
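Rat ileum longitudinal muscle-myenteric plexus strips in oxygenated (95% O2/5% CO2) Krebs with indomethacin, guanethidine (3 μM each), chlorpheniramine, atropine (1 μM each). Cumulative desArg9-BK curves with thiorphan, bestatin, captopril (1 μM each); antagonist given 15 min before repeat curve at 1–10 μM. Contraction read-out; pA2 (dose ratio 2), mean ± SE of 4–15 experiments.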

The target in a further experiment is T2, B2 bradykinin receptor (Cavia porcellus, UniProt O70526).
T2 sequence (O70526 whole entry): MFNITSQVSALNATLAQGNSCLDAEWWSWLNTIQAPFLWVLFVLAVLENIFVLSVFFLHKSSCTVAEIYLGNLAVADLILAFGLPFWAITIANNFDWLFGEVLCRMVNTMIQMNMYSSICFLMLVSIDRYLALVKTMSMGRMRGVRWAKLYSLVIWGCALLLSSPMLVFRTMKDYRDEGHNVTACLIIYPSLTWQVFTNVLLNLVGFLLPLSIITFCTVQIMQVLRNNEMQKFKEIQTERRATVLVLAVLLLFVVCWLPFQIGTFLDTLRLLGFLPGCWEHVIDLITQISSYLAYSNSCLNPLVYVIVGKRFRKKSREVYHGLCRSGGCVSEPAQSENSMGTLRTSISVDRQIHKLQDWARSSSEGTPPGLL
Put plainly: (§1) Antagonistic activity against Bradykinin receptor B2 of guinea pig ileum longitudinal smooth muscle. Conditions: for Kb: read-out: pA2 (converted). In a few lines: (§2)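 Guinea pig ileum longitudinal muscle-myenteric plexus strips in oxygenated (95% O2/5% CO2) Krebs with indomethacin, guanethidine (3 μM each), chlorpheniramine, atropine (1 μM each). Cumulative BK curves with thiorphan, bestatin, captopril (1 μM each); antagonist given 15 min before repeat curve at 1–10 μM. Contraction read-out; pA2 (dose ratio 2), mean ± SE of 4–15 experiments.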

In experiment [1] the target is T3, B2 bradykinin receptor (Cavia porcellus) (UniProt O70526).
T3 sequence (whole entry): T2 sequence (O70526 whole entry)
The description is as §1. In a few lines:
as §2

The results in this text go back to ChEMBL document CHEMBL1132566, “A new class of pseudopeptide antagonists of the kinin B1 receptor containing alkyl spacers” (J Med Chem, 1999).

Structures are written as SMILES. Active and inactive are the calls of the source. The calls are words filed in the database; no cut-off is given here. Where a SMILES comes first, the peptide text is derived from it. [ ]: non-standard residue; d: D form. Oic = O=C(O)[C@@H]1C[C@@H]2CCCC[C@@H]2N1; d2Nal = N[C@H](Cc1ccc2ccccc2c1)C(=O)O; Hyp = O=C(O)[C@@H]1C[C@@H](O)CN1; dTic = O=C(O)[C@H]1Cc2ccccc2CN1; 2Thi = N[C@@H](Cc1cccs1)C(=O)O Some results are limits rather than exact numbers.

A word on the pA2: it is a measure of antagonist potency on a negative log scale.

Turning to `NC(N)=NCCC[C@@H](N)C(=O)N[C@@H](CCCN=C(N)N)C(=O)N1CCC[C@H]1C(=O)N1C[C@H](O)C[C@H]1C(=O)NCC(=O)N[C@H](C(=O)N[C@@H](CO)C(=O)N[C@@H](C(=O)N1[C@H](C(=O)N[C@@H](CCCN=C(N)N)C(=O)O)C[C@@H]2CCCC[C@@H]21)C1Cc2ccccc2C1)C1Cc2ccccc2C1`, the Kb on B1 bradykinin receptor was 0.02 µM; on B2 bradykinin receptor, 0.00631 µM.

Consider `NC(N)=NCCC[C@@H](N)C(=O)N[C@@H](CCCN=C(N)N)C(=O)NCCCCCCCCCCC(=O)N[C@@H](CO)C(=O)N1Cc2ccccc2C[C@@H]1C(=O)N1[C@H](C(=O)O)C[C@@H]2CCCC[C@@H]21`, for which, at B1 bradykinin receptor, the Kb is 0.0794 µM. Also, in experiment [1], the pA2 entry was “inactive”.

Take `NC(N)=NCCC[C@@H](N)C(=O)N[C@@H](CCCN=C(N)N)C(=O)NC1(C(=O)N[C@@H](CO)C(=O)N2Cc3ccccc3C[C@@H]2C(=O)N2[C@H](C(=O)O)C[C@@H]3CCCC[C@@H]32)CCCCCC1`: the Kb on B1 bradykinin receptor is 1.26 µM. Further, the pA2 result in experiment [1] is “inactive”.

For `CC(=O)N[C@@H](CCCCN)C(=O)N[C@@H](CCCN=C(N)N)C(=O)NCCCCCCCCCCC(=O)N[C@@H](CO)C(=O)N1Cc2ccccc2C[C@@H]1C(=O)N1[C@H](C(=O)O)C[C@@H]2CCCC[C@@H]21`, the Kb on B1 bradykinin receptor was 0.251 µM. Further, the pA2 entry in experiment [1] is “inactive”.

With `CC[C@H](C)[C@H](NC(=O)[C@@H](Cc1ccc2ccccc2c1)NC(=O)[C@H](CO)NC(=O)CCCCCCCCCCNC(=O)[C@H](CCCN=C(N)N)NC(=O)[C@H](CCCCN)NC(C)=O)C(=O)O`, the results for the Kb on B1 bradykinin receptor and on B2 bradykinin receptor were 0.1 µM and 1.26 µM, respectively.

With `NC(N)=NCCC[C@@H](N)C(=O)N[C@@H](CCCN=C(N)N)C(=O)NCCCCCCCCCCCC(=O)N[C@@H](CO)C(=O)N1Cc2ccccc2C[C@@H]1C(=O)N1[C@H](C(=O)O)C[C@@H]2CCCC[C@@H]21`, the Kb at B1 bradykinin receptor was 0.1 µM; at B2 bradykinin receptor, 3.98 µM.

Regarding `NCCCC[C@H](NC(=O)[C@@H](N)CCCCN)C(=O)N[C@@H](CCCN=C(N)N)C(=O)N1CCC[C@H]1C(=O)N1C[C@H](O)C[C@H]1C(=O)NCC(=O)N[C@H](C(=O)N[C@@H](CO)C(=O)N[C@@H](C(=O)N1[C@H](C(=O)O)C[C@@H]2CCCC[C@@H]21)C1Cc2ccccc2C1)C1Cc2ccccc2C1`, the results for the Kb on B1 bradykinin receptor and at B2 bradykinin receptor were 0.00794 µM and 3.16 µM, respectively.

Consider `NC(N)=NCCC[C@@H](N)C(=O)N[C@@H](CCCN=C(N)N)C(=O)NCC(=O)NC1(C(=O)NCC(=O)N[C@@H](CO)C(=O)N2Cc3ccccc3C[C@@H]2C(=O)N2[C@H](C(=O)O)C[C@@H]3CCCC[C@@H]32)CCCCCC1`, for which, at B1 bradykinin receptor, the Kb is 6.31 µM. Besides, the pA2 entry in experiment [1] is “inactive”.

Turning to `NCCCCC(N)C(=O)N[C@@H](CCCN=C(N)N)C(=O)NCCCCCCCCCCC(=O)N[C@@H](CO)C(=O)N1Cc2ccccc2C[C@@H]1C(=O)N1[C@H](C(=O)O)C[C@@H]2CCCC[C@@H]21` (stereo in doubt), the Kb on B1 bradykinin receptor is 1 µM. The pA2 entry in experiment [1] is “inactive”.

Consider `NC(N)=NCCC[C@@H](N)C(=O)N[C@@H](CCCN=C(N)N)C(=O)NCCCC(=O)NC1(C(=O)NCCCC(=O)N[C@@H](CO)C(=O)N2Cc3ccccc3C[C@@H]2C(=O)N2[C@H](C(=O)O)C[C@@H]3CCCC[C@@H]32)CCCCCC1`, for which the values for the Kb on B1 bradykinin receptor and on B2 bradykinin receptor were 2 µM and greater than 10 µM, respectively.

Consider `NCCCC[C@H](NC(=O)[C@@H](N)CCCCN)C(=O)N[C@@H](CCCN=C(N)N)C(=O)NCCCCCCCCCCC(=O)N[C@@H](CO)C(=O)N[C@@H](C(=O)N1[C@@H](C(=O)O)C[C@@H]2CCCC[C@@H]21)C1Cc2ccccc2C1`, for which the figures for the pA2 on B1 bradykinin receptor and at B2 bradykinin receptor were 6.3 and 5.5, respectively.

In the case of `NC(N)=NCCC[C@@H](N)C(=O)N[C@@H](CCCN=C(N)N)C(=O)NCCCCCC(=O)N[C@@H](CO)C(=O)N1Cc2ccccc2C[C@@H]1C(=O)N1[C@H](C(=O)O)C[C@@H]2CCCC[C@@H]21`, at B1 bradykinin receptor, the Kb was 2 µM. Moreover, the pA2 result in experiment [1] is “inactive”.

In the case of `NC(N)=NCCC[C@@H](N)C(=O)N[C@@H](CCCN=C(N)N)C(=O)NCCCCCCCCCCC(=O)N[C@@H](CO)C(=O)N[C@@H](C(=O)N1[C@@H](C(=O)O)C[C@H]2CCCC[C@H]21)C1Cc2ccccc2C1`, the results for the pA2 on B1 bradykinin receptor and at B2 bradykinin receptor were 6.3 and 6, respectively.

In the case of `NC(N)=NCCC[C@@H](N)C(=O)N[C@@H](CCCN=C(N)N)C(=O)NC1(C(=O)N[C@@H](CO)C(=O)N2Cc3ccccc3C[C@@H]2C(=O)N2[C@H](C(=O)O)C[C@@H]3CCCC[C@@H]32)CCCCCCCC1`, the Kb at B1 bradykinin receptor was 6.31 µM. In addition, the pA2 entry in experiment [1] is “inactive”.

Regarding `NCCCC[C@H](NC(=O)[C@@H](N)CCCCN)C(=O)N[C@@H](CCCN=C(N)N)C(=O)NCCCCCCCCCCC(=O)N[C@@H](CO)C(=O)N1Cc2ccccc2C[C@@H]1C(=O)N1[C@H](C(=O)O)C[C@@H]2CCCC[C@@H]21`, the Kb on B1 bradykinin receptor was 0.794 µM. Further, the pA2 entry in experiment [1] was “inactive”.

As for `CC[C@H](C)[C@H](NC(=O)[C@@H](Cc1ccc2ccccc2c1)NC(=O)[C@H](CO)NC(=O)[C@H](Cc1ccccc1)NC(=O)CNC(=O)[C@@H]1CCCN1C(=O)[C@@H]1CCCN1C(=O)[C@H](CCCN=C(N)N)NC(=O)[C@H](CCCCN)NC(C)=O)C(=O)O` (Ac-KRPPGFS[d2Nal]I-OH), the figures for the Kb on B1 bradykinin receptor and at B2 bradykinin receptor were 0.0631 µM and 1 µM, respectively.

For `NC(N)=NCCC[C@@H](N)C(=O)N[C@@H](CCCN=C(N)N)C(=O)NCCCCCCCCCCC(=O)N[C@@H](CO)C(=O)N[C@@H](C(=O)N1[C@H](C(=O)N[C@@H](CCCN=C(N)N)C(=O)O)C[C@@H]2CCCC[C@@H]21)C1Cc2ccccc2C1`, the Kb was 10 µM at B1 bradykinin receptor and 0.794 µM on B2 bradykinin receptor.

As for `NC(N)=NCCC[C@@H](N)C(=O)N[C@@H](CCCN=C(N)N)C(=O)NC1(C(=O)N[C@@H](CO)C(=O)N2Cc3ccccc3C[C@@H]2C(=O)N2[C@H](C(=O)O)C[C@@H]3CCCC[C@@H]32)CCCCC1`, the Kb on B1 bradykinin receptor is 10 µM. In experiment [1], the pA2 entry is “inactive”.

As to `NC(N)=NCCC[C@@H](N)C(=O)N[C@@H](CCCN=C(N)N)C(=O)NC1(C(=O)N[C@@H](CO)C(=O)N2Cc3ccccc3C[C@@H]2C(=O)N2[C@H](C(=O)O)C[C@@H]3CCCC[C@@H]32)CCCCCCC1`, the Kb at B1 bradykinin receptor is 3.16 µM; at B2 bradykinin receptor, greater than 10 µM.

Turning to `NC(N)=NCCC[C@@H](N)C(=O)N[C@@H](CCCN=C(N)N)C(=O)NCCC(=O)NC1(C(=O)NCCC(=O)N[C@@H](CO)C(=O)N2Cc3ccccc3C[C@@H]2C(=O)N2[C@H](C(=O)O)C[C@@H]3CCCC[C@@H]32)CCCCCC1`, the Kb on B1 bradykinin receptor is 2.51 µM. Also, in experiment [1], the pA2 result was “inactive”.

Turning to `N=C(N)NCCC[C@@H](N)C(=O)N[C@@H](CCCNC(=N)N)C(=O)N1CCC[C@H]1C(=O)N1C[C@H](O)C[C@H]1C(=O)NCC(=O)N[C@@H](Cc1cccs1)C(=O)N[C@@H](CO)C(=O)N1Cc2ccccc2C[C@@H]1C(=O)N1[C@H](C(=O)O)C[C@@H]2CCCC[C@@H]21` (H-[dR]RP[Hyp]G[2Thi]S[dTic][Oic]-OH), the Kb on B1 bradykinin receptor is 0.158 µM; on B2 bradykinin receptor it was 2 µM.

For `NC(N)=NCCC[C@@H](N)C(=O)N[C@@H](CCCN=C(N)N)C(=O)NCCCCCCCC(=O)N[C@@H](CO)C(=O)N1Cc2ccccc2C[C@@H]1C(=O)N1[C@H](C(=O)O)C[C@@H]2CCCC[C@@H]21`, the Kb at B1 bradykinin receptor is 3.98 µM. Besides, the pA2 entry in experiment [1] is “inactive”.
